# According to ChEMBL document CHEMBL2010670, “Discovery of a clinical stage multi-kinase inhibitor sodium (E)-2-{2-methoxy-5-[(2',4',6'-trimethoxystyrylsulfonyl)methyl]phenylamino}acetate (ON 01910.Na): synthesis, structure-activity relationship, and biological activity” (J Med Chem, 2011):
# How the values were obtained:
# CCRF-CEM = experiment: Cytotoxicity against human CEM cells assessed as cell viability after 96 hrs by trypan blue exclusion; assay type: functional, cell-based
# Outline: (§1)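 Cells grown in DMEM or RPMI with 10% FBS and penicillin-streptomycin, seeded at 1.0 × 10⁵ cells/mL/well in 6-well dishes. Compound added at a range of concentrations 24 h after seeding. Viable cells counted by trypan blue exclusion from duplicate wells after 96 h of exposure; dose-response end point.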
# CEM/C2 = experiment: Resistance ratio of IC50 for human CEM cells to IC50 for multidrug-resistant human CEM/C2 cells; assay type: functional
# Outline: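 Cells were grown in DMEM or RPMI with 10% FBS and plated at 1.0 × 10⁵ cells/mL/well in 6-well dishes. Compound was added 24 h later at various concentrations for 96 h. Viable cells were counted from duplicate wells by trypan blue exclusion, and the IC50 of each line gave the ratio.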
# [1] = Cytotoxicity against human GRANTA-519 cells after 96 hrs by trypan blue exclusion assay; assay type: functional, cell-based; settings: Granta-519, 96 h; outline: as §1
# LP-1 = experiment: Cytotoxicity against human LP-1 cells after 96 hrs by trypan blue exclusion assay; assay type: functional, cell-based; settings: LP-1, 96 h; outline: as §1
# Mus musculus = experiment: Toxicity against NCR-nu/nu, Taconic mouse xenografted with human BT20 cells assessed as decrease in body weight at 200 mg/kg, ip administered every other day for 22 days; assay type: organism-based, BT-20; design: dose 200 mg/kg, route intraperitoneal; scale not given: the % may be the effect or the level left; settings: in vivo, 528 h
# Outline: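 Female athymic nude mice bearing subcutaneous BT20 hind-leg xenografts (0.5–1.0 × 10⁷ cells) grouped about 14 days later at ~70 mm³ (N=9). Dosed 200 mg/kg in PBS or PBS alone, Q2D × 20; methods state tail-vein IV, legend states IP. Body weight recorded at each tumor measurement, three times weekly; observed for toxicity signs; mean ± SEM.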
# HUVEC = experiment: Cytotoxicity against HUVEC after 96 hrs by trypan blue exclusion assay; assay type: cell-based; settings: Homo sapiens; outline: as §1
# K562 = experiment: Cytotoxicity against human K562 cells after 96 hrs by trypan blue exclusion assay; assay type: functional, cell-based; settings: k562; outline: as §1
# HFL1 [2] = experiment: Cell cycle arrest in human HFL1 cells assessed as accumulation at G1 phase at 0.1 to 1 uM after 24 hrs by propidium iodide staining-based flow cytometric analysis; assay type: ADME; settings: hfl1, 24 h
# Outline: (§2)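 DMEM with 10% FBS; 1.0 × 10⁶ cells/dish, treated 24 h after plating and harvested 24 h after treatment. Trypsinized cells were pooled with floating cells, PBS-washed and fixed in ice-cold 70% ethanol for ≥24 h. Cells were stained with propidium iodide plus RNase A for 30 min at 37 °C. DNA content was read by flow cytometry with cell-cycle modelling.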
# [3] = Cytotoxicity against human […] cells after 96 hrs by trypan blue exclusion assay; assay type: functional, cell-based
# Outline: (§3)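 Cells grown in DMEM or RPMI with 10% FBS and 1 unit/mL penicillin-streptomycin, seeded at 1.0 × 10⁵ cells/mL/well in 6-well dishes; compound added 24 h later at various concentrations. After 96 h of treatment, viable cells counted by trypan blue exclusion in duplicate wells; dose-response end point.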
# MOLT-4 = experiment: Cytotoxicity against human MOLT4 cells after 96 hrs by trypan blue exclusion assay; assay type: functional, cell-based; settings: MOLT-4, 96 h; outline: as §1
# [4] = Cytotoxicity against human NAMALWA cells after 96 hrs by trypan blue exclusion assay; assay type: functional, cell-based; settings: NAMALVA; outline: as §1
# T47D = experiment: Cytotoxicity against human T47D cells after 96 hrs by trypan blue exclusion assay; assay type: functional, cell-based; outline: as §3
# BT-20 = experiment: Antitumor activity in human BT20 cells xenografted in NCR-nu/nu, Taconic mouse assessed as decrease in tumor volume at 200 mg/kg, ip administered every other day for 22 days relative to control; assay type: functional; settings: route intraperitoneal
# Outline: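 Female athymic NCR-nu/nu mice received 0.5–1.0 x10⁷ BT20 cells subcutaneously in the hind leg. Dosing began about 14 days later, with tumors near 70 mm³. Groups of N=9 got 200 mg/kg in PBS or PBS vehicle, Q2D x 20. Two tumor dimensions were measured by caliper three times weekly, and V = L×S²×π/6. Body weight and toxicity signs were tracked. Group means ±SEM.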
# RPMI-7951 = experiment: Cytotoxicity against human RPMI7951 cells after 96 hrs by trypan blue exclusion assay; assay type: functional, cell-based; settings: RPMI-7951, 96 h; outline: as §3
# [5] = Cytotoxicity against human RF48 cells after 96 hrs by trypan blue exclusion assay; assay type: functional, cell-based; settings: RF48, 96 h; outline: as §3
# COLO 205 = experiment: Cytotoxicity against human COLO205 cells after 96 hrs by trypan blue exclusion assay; assay type: functional, cell-based; settings: COLO 205, 96 h; outline: as §1
# [6] = Cytotoxicity against human WM793 cells after 96 hrs by trypan blue exclusion assay; assay type: functional, cell-based; settings: WM793, 96 h; outline: as §3
# SK-BR-3 = experiment: Cytotoxicity against human SKBR3 cells after 96 hrs by trypan blue exclusion assay; assay type: functional, cell-based; settings: SK-BR-3, 96 h; outline: as §3
# Daudi = experiment: Cytotoxicity against human Daudi cells after 96 hrs by trypan blue exclusion assay; assay type: functional, cell-based; outline: as §1
# HFL1 [7] = experiment: Cell cycle arrest in human HFL1 cells assessed as accumulation of cells in G2/M phase at 0.1 to 1 uM after 24 hrs by propidium iodide staining-based flow cytometric analysis; assay type: ADME; settings: hfl1, 24 h; outline: as §2
# MCF7 = experiment: Cytotoxicity against human MCF7 cells after 96 hrs by trypan blue exclusion assay; assay type: functional, cell-based; settings: MCF7, 96 h; outline: as §1
# A549 = experiment: Cytotoxicity against human A549 cells after 96 hrs by trypan blue exclusion assay; assay type: functional, cell-based; settings: A549, 96 h; outline: as §1
# [8] = Cytotoxicity against human WM1341D cells after 96 hrs by trypan blue exclusion assay; assay type: functional, cell-based; outline: as §3
# U-266 = experiment: Cytotoxicity against human U266 cells after 96 hrs by trypan blue exclusion assay; assay type: functional, cell-based; settings: U-266, 96 h; outline: as §3
smiles,measurement,setting,value
COc1cc(OC)c(/C=C/S(=O)(=O)Cc2ccc(OC)c(NCC(=O)[O-])c2)c(OC)c1.[Na+] [RIGOSERTIB SODIUM],IC50,CCRF-CEM,0.1 µM
same,Ratio IC50,CEM/C2,2
same,IC50,[1],0.075 µM
same,IC50,LP-1,0.03 µM
same,Activity,Mus musculus,< 10%
same,IC50,HUVEC,> 100 µM
same,IC50,K562,0.015 µM
same,Activity,HFL1 [2],Toxic
same,IC50,[3],0.01 µM
same,IC50,MOLT-4,0.04 µM
same,IC50,[4],0.075 µM
same,IC50,T47D,0.17 µM
same,fold change (FC),BT-20,2.5
same,IC50,RPMI-7951,0.025 µM
same,IC50,[5],0.05 µM
same,IC50,COLO 205,0.15 µM
same,IC50,[6],0.075 µM
same,IC50,SK-BR-3,0.075 µM
same,IC50,Daudi,0.15 µM
same,Activity,HFL1 [7],Toxic
same,IC50,MCF7,0.075 µM
same,IC50,A549,0.09 µM
same,IC50,[8],0.1 µM
same,IC50,U-266,0.025 µM
